Experimental data from ChEMBL document CHEMBL3112398, “Qualification of LSP1-2111 as a Brain Penetrant Group III Metabotropic Glutamate Receptor Orthosteric Agonist” (ACS Med Chem Lett, 2014).
Blank lines part the entries; values can stand above or below the molecule they belong to.

Legend:
Homo sapiens [1] = organism: Homo sapiens; experiment: Selectivity for mGlu4 receptor (unknown origin) over mGlu6 receptor (unknown origin)
Homo sapiens [2] = organism: Homo sapiens; experiment: Selectivity for mGlu4 receptor (unknown origin) over mGlu8 receptor (unknown origin)
Homo sapiens [3] = organism: Homo sapiens; experiment: Selectivity for mGlu4 receptor (unknown origin) over mGlu7 receptor (unknown origin)
[4] = Half life in Sprague-Dawley rat at 1 mg/kg, iv; assay type: ADME, organism-based; design: dose 1 mg/kg, route intravenous; conditions: in vivo
Outline: (§1)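 SD rats given IV (1 mg/kg) or oral (10 mg/kg) doses as a solution in saline buffered to pH 7.4, dose volume 5 mL/kg, N = 2. Plasma concentration–time profiles analysed by noncompartmental analysis; reported values are means.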

Plasma [5] = experiment: Maximum unbound concentration in Sprague-Dawley rat plasma at 10 mg/kg, sc after 0.5 hrs by quantitative microdialysis method; conditions: in vivo
Liver microsome [6] = experiment: Intrinsic clearance in human liver microsomes; assay type: ADME
[7] = Half life in Sprague-Dawley rat plasma at 10 mg/kg, sc by quantitative microdialysis method; assay type: ADME, organism-based; design: dose 10 mg/kg, route subcutaneous
Outline: (§2)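 Rats dosed SC at 10 mg/kg with drug in saline at pH 7.4; plasma, CSF and brain homogenate sampled over a 6 h time course (0.5–6 h), N = 4. Brain not perfused before homogenization. AUC0-6 computed from the concentration–time profiles.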

[8] = Drug uptake in Sprague-Dawley rat CSF at 10 mg/kg, sc after 6 hrs by quantitative microdialysis method; assay type: ADME, organism-based, Cerebrospinal fluid; design: dose 10 mg/kg, route subcutaneous; conditions: read-out: Drug uptake; outline: as §2
[9] = Plasma concentration in Sprague-Dawley rat at 10 mg/kg, sc after 60 mins by quantitative microdialysis method; assay type: ADME, organism-based; design: dose 10 mg/kg, route subcutaneous
Outline: (§3)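 Rat in vivo microdialysis with a MetaQuant probe at a low flow rate of 0.1 μL/min after SC doses of 10 or 30 mg/kg. Brain ECF dialysate and plasma concentrations followed over time. ECF values corrected for 96% in vivo probe recovery.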

[10] = Plasma clearance in Sprague-Dawley rat at 1 mg/kg, iv; assay type: ADME, organism-based; design: dose 1 mg/kg, route intravenous; outline: as §1
[11] = Fraction unbound in rat brain homogenates; assay type: ADME, tissue-based; conditions: brain homogenate
Liver microsome [12] = experiment: Intrinsic clearance in rat liver microsomes; assay type: ADME
[13] = Thermodynamic solubility of the compound at pH 7.4; assay type: physicochemical; conditions: buffer, read-out: Therm_solubility
[14] = Ratio of AUC (0 to 6 hrs) from CSF to plasma in Sprague-Dawley rat at 10 mg/kg, sc by quantitative microdialysis method; assay type: ADME, organism-based; design: dose 10 mg/kg, route subcutaneous
Outline: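 Rats given 10 mg/kg SC, formulated in saline at pH 7.4 (N = 4). Plasma, CSF and brain were sampled over a 6 h time course starting at 0.5 h. Brain was homogenized without perfusion, so capillary blood was retained. Ratios were calculated from AUC0-6 of CSF or brain homogenate versus plasma.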

Brain [15] = experiment: Drug uptake in Sprague-Dawley rat brain at 10 mg/kg, sc after 4 hrs by quantitative microdialysis method; assay type: ADME, organism-based; design: dose 10 mg/kg, route subcutaneous; conditions: in vivo; outline: as §2
[16] = Ratio of AUC (0 to 6 hrs) from brain to plasma in Sprague-Dawley rat at 10 mg/kg, sc by quantitative microdialysis method; assay type: ADME, organism-based; design: dose 10 mg/kg, route subcutaneous; conditions: in vivo
MDR1 [17] = experiment: Apparent permeability from apical to basolateral side in MDCK cells expressing MDR1; assay type: ADME, cell-based, Canis lupus familiaris; conditions: dog
Outline: (§4)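 Bidirectional transport across MDCK/MDR1 monolayers, apparent permeability measured A→B and B→A. The B→A/A→B ratio is used as an indicator of P-gp substrate behaviour.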

[18] = Lipophilicity, log D of the compound at pH 7.4; assay type: physicochemical; conditions: buffer
MDR1 [19] = experiment: Apparent permeability from basolateral to apical side in MDCK cells expressing MDR1; assay type: ADME, cell-based, Canis lupus familiaris; conditions: dog; outline: as §4
[20] = Kinetic aqueous solubility of the compound; assay type: physicochemical; conditions: buffer; read-out: Kinetic_solubility
Outline: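 Kinetic aqueous solubility determined in an assay developed and optimized for lipophilic compounds; detection limit 800 μM.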

[21] = Drug uptake in rat Sprague-Dawley ECF at 10 mg/kg, sc after 60 mins by quantitative microdialysis method; assay type: ADME, organism-based; design: dose 10 mg/kg, route subcutaneous; conditions: read-out: Drug uptake; outline: as §3
[22] = molecular target: Metabotropic glutamate receptor 4 (Homo sapiens, UniProt Q14833); experiment: Displacement of [3H]-L-AP4 from human mGlu4 receptor
Metabotropic glutamate receptor 4, sequence (Q14833 whole entry): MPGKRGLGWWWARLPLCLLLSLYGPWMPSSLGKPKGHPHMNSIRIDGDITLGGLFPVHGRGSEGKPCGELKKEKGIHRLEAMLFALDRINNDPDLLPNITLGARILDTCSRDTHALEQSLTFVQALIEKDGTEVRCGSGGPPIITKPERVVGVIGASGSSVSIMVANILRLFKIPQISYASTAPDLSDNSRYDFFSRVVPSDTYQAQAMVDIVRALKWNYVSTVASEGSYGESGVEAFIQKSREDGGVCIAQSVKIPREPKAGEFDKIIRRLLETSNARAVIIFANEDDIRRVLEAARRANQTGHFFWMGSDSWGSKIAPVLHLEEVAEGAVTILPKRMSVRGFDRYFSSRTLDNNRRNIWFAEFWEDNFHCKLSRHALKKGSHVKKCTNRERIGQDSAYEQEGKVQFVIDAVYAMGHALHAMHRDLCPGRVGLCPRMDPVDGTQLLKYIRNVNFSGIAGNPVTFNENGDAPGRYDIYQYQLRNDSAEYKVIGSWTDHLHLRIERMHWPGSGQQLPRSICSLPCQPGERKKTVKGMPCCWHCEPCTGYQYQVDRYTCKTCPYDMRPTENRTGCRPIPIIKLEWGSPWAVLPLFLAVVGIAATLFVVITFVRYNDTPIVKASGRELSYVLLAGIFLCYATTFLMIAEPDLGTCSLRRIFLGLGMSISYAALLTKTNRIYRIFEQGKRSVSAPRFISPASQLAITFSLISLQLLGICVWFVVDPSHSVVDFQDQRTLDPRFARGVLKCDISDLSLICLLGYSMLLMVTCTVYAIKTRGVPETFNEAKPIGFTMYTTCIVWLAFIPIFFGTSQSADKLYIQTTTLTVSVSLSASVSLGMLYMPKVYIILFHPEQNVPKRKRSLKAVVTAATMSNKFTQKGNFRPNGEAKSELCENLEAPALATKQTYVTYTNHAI

hERG (KCNH2) = hERG (KCNH2) (Homo sapiens, UniProt Q12809); experiment: Inhibition of human ERG channel at 30 uM by ionworks assay
hERG (KCNH2), sequence (Q12809 whole entry): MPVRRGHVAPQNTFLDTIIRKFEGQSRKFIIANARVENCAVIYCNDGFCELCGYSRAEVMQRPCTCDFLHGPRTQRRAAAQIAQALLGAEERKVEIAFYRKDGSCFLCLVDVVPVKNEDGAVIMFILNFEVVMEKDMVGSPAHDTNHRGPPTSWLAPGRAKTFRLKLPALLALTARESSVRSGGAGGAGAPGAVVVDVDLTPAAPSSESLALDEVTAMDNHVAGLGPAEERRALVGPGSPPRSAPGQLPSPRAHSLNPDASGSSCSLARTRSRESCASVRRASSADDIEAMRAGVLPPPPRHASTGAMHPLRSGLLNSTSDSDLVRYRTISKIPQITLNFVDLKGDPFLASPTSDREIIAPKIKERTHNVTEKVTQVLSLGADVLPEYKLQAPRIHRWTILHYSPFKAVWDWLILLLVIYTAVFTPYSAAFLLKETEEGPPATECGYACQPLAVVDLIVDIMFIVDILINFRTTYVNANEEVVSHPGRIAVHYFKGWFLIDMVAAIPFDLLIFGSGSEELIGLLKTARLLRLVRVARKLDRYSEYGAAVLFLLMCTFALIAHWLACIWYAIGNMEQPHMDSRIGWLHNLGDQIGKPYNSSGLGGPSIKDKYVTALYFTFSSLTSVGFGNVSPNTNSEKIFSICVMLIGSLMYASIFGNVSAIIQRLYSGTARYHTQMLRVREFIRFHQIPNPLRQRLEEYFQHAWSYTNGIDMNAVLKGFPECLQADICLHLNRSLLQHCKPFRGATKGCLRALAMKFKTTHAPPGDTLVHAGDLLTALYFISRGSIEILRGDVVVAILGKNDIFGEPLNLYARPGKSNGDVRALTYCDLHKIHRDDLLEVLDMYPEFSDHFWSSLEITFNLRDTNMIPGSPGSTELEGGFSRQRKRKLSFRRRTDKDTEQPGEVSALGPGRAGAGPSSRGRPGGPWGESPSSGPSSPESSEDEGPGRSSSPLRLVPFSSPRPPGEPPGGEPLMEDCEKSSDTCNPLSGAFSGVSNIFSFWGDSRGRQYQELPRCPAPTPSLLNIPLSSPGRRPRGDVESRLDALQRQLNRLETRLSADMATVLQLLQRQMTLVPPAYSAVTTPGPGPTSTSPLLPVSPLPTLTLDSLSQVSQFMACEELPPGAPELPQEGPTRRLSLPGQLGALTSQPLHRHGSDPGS

[23] = AUC (infinity) in Sprague-Dawley rat at 10 mg/kg, po; assay type: ADME, organism-based; design: time infinity, dose 10 mg/kg, route oral; conditions: plasma
Outline: (§5)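 Plasma concentrations were followed over time. Pharmacokinetic parameters were derived by noncompartmental analysis and reported as means of N = 2 animals.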

[24] = Cmax in Sprague-Dawley rat at 10 mg/kg, po; assay type: ADME, organism-based; design: dose 10 mg/kg, route oral; conditions: in vivo; outline: as §1
Brain [25] = experiment: Drug uptake in Sprague-Dawley rat brain at 10 mg/kg, sc after 30 mins by quantitative microdialysis method; assay type: ADME, organism-based; design: dose 10 mg/kg, route subcutaneous; conditions: in vivo, 0.5 h; outline: as §2
[26] = Volume of distribution at steady state in Sprague-Dawley rat at 1 mg/kg, iv; assay type: ADME, organism-based; design: dose 1 mg/kg, route intravenous; conditions: in vivo, read-out: Vdss; outline: as §1
[27] = Tmax in Sprague-Dawley rat at 10 mg/kg, po; assay type: ADME, organism-based; design: dose 10 mg/kg, route oral; conditions: in vivo; outline: as §1
[28] = AUC (0 to 6 hrs) in Sprague-Dawley rat plasma at 10 mg/kg, sc by quantitative microdialysis method; assay type: ADME, organism-based; design: time < 6 hr, dose 10 mg/kg, route subcutaneous; outline: as §2
[29] = Drug uptake in Sprague-Dawley rat ECF at 30 mg/kg, sc after 60 mins by quantitative microdialysis method; assay type: ADME, organism-based; design: dose 30 mg/kg, route subcutaneous; conditions: read-out: Drug uptake; outline: as §3
[30] = Fraction unbound in mouse brain homogenates; assay type: ADME, tissue-based; conditions: brain homogenate
[31] = Fraction unbound in human plasma; assay type: ADME, cell-free
Brain [32] = experiment: Drug uptake in Sprague-Dawley rat brain at 10 mg/kg, sc after 6 hrs by quantitative microdialysis method; assay type: ADME, organism-based; design: dose 10 mg/kg, route subcutaneous; conditions: in vivo; outline: as §2
HepG2 = experiment: Cytotoxicity against human HepG2 cells by luminescence assay; assay type: cell-based
[33] = Fraction unbound in rat plasma; assay type: ADME, cell-free
[34] = Passive apparent permeability of the compound by PAMPA; assay type: ADME
Brain [35] = experiment: AUC (0 to 6 hrs) in Sprague-Dawley rat brain at 10 mg/kg, sc by quantitative microdialysis method; assay type: ADME, organism-based; design: time < 6 hr, dose 10 mg/kg, route subcutaneous; conditions: in vivo; outline: as §2
[36] = Fraction unbound in mouse plasma; assay type: ADME, cell-free
[37] = Plasma concentration in Sprague-Dawley rat at 30 mg/kg, sc after 60 mins by quantitative microdialysis method; assay type: ADME, organism-based; design: dose 30 mg/kg, route subcutaneous; outline: as §3
Plasma [38] = experiment: Plasma concentration in Sprague-Dawley rat at 10 mg/kg, sc after 0.5 to 6 hrs by quantitative microdialysis method; assay type: ADME, organism-based; design: dose 10 mg/kg, route subcutaneous; conditions: in vivo; outline: as §2
[39] = Oral bioavailability in Sprague-Dawley rat at 10 mg/kg; assay type: ADME, organism-based; conditions: in vivo; outline: as §1
[40] = AUC (0 to 6 hrs) in Sprague-Dawley rat CSF at 10 mg/kg, sc by quantitative microdialysis method; assay type: ADME, organism-based; design: time < 6 hr, dose 10 mg/kg, route subcutaneous; outline: as §2
[41] = AUC (infinity) in Sprague-Dawley rat at 1 mg/kg, iv; assay type: ADME, organism-based; design: time infinity, dose 1 mg/kg, route intravenous; conditions: plasma; outline: as §5

Selectivity ratio (Homo sapiens [1]): 40
Selectivity ratio (Homo sapiens [2]): 300
Selectivity ratio (Homo sapiens [3]): 100
SMILES: N[C@@H](CCP(=O)(O)C(O)c1ccc(OCC(=O)O)cc1)C(=O)O (stereo partly specified)

half-life [4]: 18 min
Cp(f) (Plasma [5]): 55.2 µM
CLH (Liver microsome [6]): 0.1 L/min
half-life [7]: 20 min
concentration at 6 h [8]: 700 nM
concentration at 1 h [9]: 31 µM
clearance [10]: 6.2 mL/min/kg
fraction unbound [11]: > 0.99
CLH (Liver microsome [12]): 3.1 mL/min
solubility thermodynamic [13]: > 1800 µg/mL
Ratio AUC [14]: 12%
Selectivity ratio (Homo sapiens [1]): 1
Drug uptake (Brain [15]): 0.08 µM
Ratio AUC [16]: 2.4%
Papp A→B (MDR1 [17]): 0.2 ×10⁻⁶ cm/s
logD [18]: -0.7
Papp B→A (MDR1 [19]): 0.5 ×10⁻⁶ cm/s
solubility kinetic [20]: > 800 µM
concentration at 1 h [21]: 1800 nM
Selectivity ratio (Homo sapiens [2]): 30
IC50 [22]: 8.6 µM
AUC(0-inf) [23]: 200 ng·h/mL
Cmax [24]: 92 ng/mL
Drug uptake (Brain [25]): 1 µM
Vd [26]: 0.1 L/kg
Tmax [27]: 1.4 h
AUC(0-t) at 6 h [28]: 30000 ng·h/mL
concentration at 1 h [29]: 9.8 µM
fraction unbound [30]: > 0.99
fraction unbound [31]: 0.73
Drug uptake (Brain [32]): 0.4 µM
fraction unbound [33]: > 0.99
Papp [34]: < 0.1 ×10⁻⁶ cm/s
AUC (Brain [35]): 0.7 µg·h/g
fraction unbound [36]: > 0.99
concentration at 1 h [37]: 114 µM
Cp (Plasma [38]): 0.15 µg/mL
bioavailability [39]: 0.8%
AUC(0-t) at 6 h [40]: 3500 ng·h/mL
Selectivity ratio (Homo sapiens [3]): 25
AUC(0-inf) [41]: 2800 ng·h/mL
SMILES: COc1cc(C(O)P(=O)(O)CC[C@H](N)C(=O)O)cc([N+](=O)[O-])c1O (mixture of isomers)
inhibition at 30 µM (hERG (KCNH2)): 14%
Activity (HepG2): Non-toxic
